Measurements as given in ChEMBL document CHEMBL4382246, “Synthesis, biological evaluation, and molecular docking investigation of 3-amidoindoles as potent tubulin polymerization inhibitors” (Eur J Med Chem, 2019).
Activity calls are given as the source filed them. The calls are words filed in the database; no cut-off is given here.

Key:
Hs-578T = test: Cytotoxicity against human Hs578T cells after 72 hrs by MTT assay; type: functional, cell-based
Procedure, shortened: (§1)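 Lines kept in RPMI-1640 with 10% FBS. Cells were seeded at 2×10³ per well and allowed to attach for 24 h at 37 °C. Medium was then replaced with medium holding serial dilutions from 100 mM DMSO stocks, with 0.1% DMSO as negative control, for 72 h at 37 °C. […] IC50 was fitted from the concentration series as the mean ± SD of three independent experiments run in duplicate.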

MDA-MB-231 = test: Cytotoxicity against human MDA-MB-231 cells after 72 hrs by MTT assay; type: functional, cell-based; conditions: MDA-MB-231, 72 h; procedure, shortened: as §1
[1] = biological target: T1, Tubulin alpha (Homo sapiens) (UniProt P0DPH7+P68366+Q71U36+P68363+Q9BQE3+Q6PEY2+A6NHL2+Q9NY65); test: Disruption of alpha-tubulin in human BT549 cells at 10 uM after 6 hrs by FITC/DAPI staining-based confocal microscopic analysis; type: cell-based
Procedure, shortened: (§2)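 BT549 cells (2×10⁴ per well) were attached overnight on glass coverslips, then exposed to 10 or 20 µM, or to 0.1% DMSO, for 6 h. Cells were fixed in 4% paraformaldehyde, permeabilized with 0.1% Triton X-100 and blocked in 5% BSA for 60 min. Primary antibodies were α-tubulin mouse and β-tubulin rabbit monoclonals, applied overnight at 4 °C. Secondaries were FITC anti-mouse and Alexa Fluor 555 anti-rabbit, with DAPI for nuclei, and cells were imaged by laser scanning confocal microscopy.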

BT-549 [2] = test: Cell cycle arrest in human BT549 cells assessed as accumulation of cells at G0/G1 phase at 8 uM after 24 hrs by propidium iodide staining-based flow cytometric analysis (reference value: 65.28%); type: functional
BT-549 [3] = test: Cell cycle arrest in human BT549 cells assessed as accumulation of cells at G2/M phase at 4 uM after 24 hrs by propidium iodide staining-based flow cytometric analysis (reference value: 8.88%); type: functional
BT-549 [4] = test: Cell cycle arrest in human BT549 cells assessed as accumulation of cells at S phase at 8 uM after 24 hrs by propidium iodide staining-based flow cytometric analysis (reference value: 25.84%); type: functional
BT-549 [5] = test: Cell cycle arrest in human BT549 cells after 24 hrs by propidium iodide staining-based flow cytometric analysis; type: functional
BT-549 [6] = test: Cell cycle arrest in human BT549 cells assessed as accumulation of cells at S phase at 2 uM after 24 hrs by propidium iodide staining-based flow cytometric analysis (reference value: 25.84%); type: functional
[7] = biological target: T1, Tubulin alpha (Homo sapiens); test: Disruption of alpha-tubulin in human BT549 cells assessed as round cell shape at 20 uM after 6 hrs by FITC/DAPI staining-based confocal microscopic analysis; procedure, shortened: as §2
Tubulin (Sus scrofa) = Tubulin (Sus scrofa) (UniProt P02554+P02550); test: Inhibition of pig brain tubulin polymerization at 10 uM by spectrophotometric analysis relative to control
Procedure, shortened: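 Tubulin polymerization inhibition was measured with compounds at a final concentration of 10 µM.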

[8] = biological target: T2, Tubulin beta (Homo sapiens) (UniProt P68371+Q9H4B7+Q13509+P04350+Q3ZCM7+P07437+Q13885+Q9BVA1+Q9BUF5+A6NNZ2); test: Disruption of beta-tubulin in human BT549 cells assessed as short microtubule at 20 uM after 6 hrs by FITC/DAPI staining-based confocal microscopic analysis; type: cell-based; procedure, shortened: as §2
BT-549 [9] = test: Cell cycle arrest in human BT549 cells assessed as accumulation of cells at G2/M phase at 2 uM after 24 hrs by propidium iodide staining-based flow cytometric analysis (reference value: 8.88%); type: functional
[10] = biological target: T1, Tubulin alpha (Homo sapiens); test: Disruption of alpha-tubulin in human BT549 cells assessed as formation of cellular rounding at 10 uM after 6 hrs by FITC/DAPI staining-based confocal microscopic analysis; type: cell-based; procedure, shortened: as §2
[11] = biological target: T1, Tubulin alpha (Homo sapiens); test: Disruption of alpha-tubulin in human BT549 cells assessed as short microtubule at 20 uM after 6 hrs by FITC/DAPI staining-based confocal microscopic analysis; type: cell-based; procedure, shortened: as §2
BT-549 [12] = test: Cell cycle arrest in human BT549 cells assessed as accumulation of cells at G0/G1 phase at 4 uM after 24 hrs by propidium iodide staining-based flow cytometric analysis (reference value: 65.28%); type: functional
BT-549 [13] = test: Cytotoxicity against human BT549 cells after 72 hrs by MTT assay; type: functional, cell-based; conditions: BT-549, 72 h; procedure, shortened: as §1
[14] = biological target: T2, Tubulin beta (Homo sapiens); test: Disruption of beta-tubulin in human BT549 cells assessed as loss of cellular structure at 10 uM after 6 hrs by FITC/DAPI staining-based confocal microscopic analysis; type: cell-based; procedure, shortened: as §2
BT-549 [15] = test: Cell cycle arrest in human BT549 cells assessed as accumulation of cells at S phase at 4 uM after 24 hrs by propidium iodide staining-based flow cytometric analysis (reference value: 25.84%); type: functional
[16] = biological target: T2, Tubulin beta (Homo sapiens); test: Disruption of beta-tubulin in human BT549 cells assessed as round cell shape at 20 uM after 6 hrs by FITC/DAPI staining-based confocal microscopic analysis; procedure, shortened: as §2
BT-549 [17] = test: Cell cycle arrest in human BT549 cells assessed as accumulation of cells at G0/G1 phase at 2 uM after 24 hrs by propidium iodide staining-based flow cytometric analysis (reference value: 65.28%); type: functional
[18] = biological target: T2, Tubulin beta (Homo sapiens); test: Disruption of beta-tubulin in human BT549 cells assessed as wrapped microtubule at 20 uM after 6 hrs by DAPI staining-based confocal microscopic analysis
[19] = biological target: T1, Tubulin alpha (Homo sapiens); test: Disruption of alpha-tubulin in human BT549 cells assessed as loss of cellular structure at 10 uM after 6 hrs by FITC/DAPI staining-based confocal microscopic analysis; type: cell-based; procedure, shortened: as §2
T47D = test: Cytotoxicity against human T47D cells after 72 hrs by MTT assay; type: functional, cell-based; procedure, shortened: as §1
MCF7 = test: Cytotoxicity against human MCF7 cells after 72 hrs by MTT assay; type: functional, cell-based; conditions: MCF7, 72 h; procedure, shortened: as §1
Tubulin = Tubulin (Sus scrofa, UniProt P02554+P02550); test: Inhibition of pig brain tubulin polymerization by spectrophotometric analysis
[20] = biological target: T2, Tubulin beta (Homo sapiens); test: Disruption of beta-tubulin in human BT549 cells assessed as formation of cellular rounding at 10 uM after 6 hrs by FITC/DAPI staining-based confocal microscopic analysis; type: cell-based; procedure, shortened: as §2
[21] = biological target: T2, Tubulin beta (Homo sapiens); test: Disruption of beta-tubulin in human BT549 cells at 10 uM after 6 hrs by FITC/DAPI staining-based confocal microscopic analysis; type: cell-based; procedure, shortened: as §2
[22] = biological target: T1, Tubulin alpha (Homo sapiens); test: Disruption of alpha-tubulin in human BT549 cells assessed as wrapped microtubule at 20 uM after 6 hrs by FITC/DAPI staining-based confocal microscopic analysis; type: cell-based; procedure, shortened: as §2
MDA-MB-468 = test: Cytotoxicity against human MDA-MB-468 cells after 72 hrs by MTT assay; type: functional, cell-based; conditions: MDA-MB-468, 72 h; procedure, shortened: as §1
BT-549 [23] = test: Cell cycle arrest in human BT549 cells assessed as accumulation of cells at G2/M phase at 8 uM after 24 hrs by propidium iodide staining-based flow cytometric analysis (reference value: 8.88%); type: functional

Sequence of Tubulin (Sus scrofa) (P02550 whole entry, looked up): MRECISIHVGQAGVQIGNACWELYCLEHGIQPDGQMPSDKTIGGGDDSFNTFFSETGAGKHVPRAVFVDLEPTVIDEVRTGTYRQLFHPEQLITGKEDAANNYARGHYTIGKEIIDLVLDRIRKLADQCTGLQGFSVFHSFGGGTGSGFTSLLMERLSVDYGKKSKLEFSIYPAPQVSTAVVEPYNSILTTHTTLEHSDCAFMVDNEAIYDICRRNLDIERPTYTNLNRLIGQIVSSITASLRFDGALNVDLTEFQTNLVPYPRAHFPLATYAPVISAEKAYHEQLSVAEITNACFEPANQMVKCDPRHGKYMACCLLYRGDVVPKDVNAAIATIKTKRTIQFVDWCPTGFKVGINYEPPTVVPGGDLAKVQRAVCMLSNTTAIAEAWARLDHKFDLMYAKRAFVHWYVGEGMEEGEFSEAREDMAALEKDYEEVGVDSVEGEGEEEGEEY
Sequence of Tubulin (Sus scrofa) (P02554 whole entry, looked up): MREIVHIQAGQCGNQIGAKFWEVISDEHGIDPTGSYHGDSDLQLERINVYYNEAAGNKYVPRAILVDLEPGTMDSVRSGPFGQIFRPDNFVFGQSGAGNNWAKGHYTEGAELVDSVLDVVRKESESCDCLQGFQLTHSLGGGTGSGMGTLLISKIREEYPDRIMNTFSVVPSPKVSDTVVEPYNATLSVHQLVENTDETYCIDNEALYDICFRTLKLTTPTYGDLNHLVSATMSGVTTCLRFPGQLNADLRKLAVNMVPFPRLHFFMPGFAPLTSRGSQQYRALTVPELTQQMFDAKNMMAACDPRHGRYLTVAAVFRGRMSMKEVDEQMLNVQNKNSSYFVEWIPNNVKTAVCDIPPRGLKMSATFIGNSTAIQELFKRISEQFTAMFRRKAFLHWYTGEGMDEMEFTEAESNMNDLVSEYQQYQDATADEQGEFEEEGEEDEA

Activity [1]: Active | Activity [7]: Active | inhibition (Tubulin (Sus scrofa)): 59% | Activity [8]: Active | Activity [10]: Active | Activity [11]: Active | Activity [14]: Active | Activity [16]: Active | Activity [18]: Active | Activity [19]: Active | IC50 (Tubulin): 9.5 µM | Activity [20]: Active | Activity [21]: Active | Activity [22]: Active
SMILES: COc1cc(C(=O)Nc2c(C(=O)c3ccc(Cl)cc3)[nH]c3cc(Cl)ccc23)cc(OC)c1OC
IC50 (Hs-578T): > 100 µM | IC50 (MDA-MB-231): 6.43 µM | Activity (BT-549 [2]): 19.76% | Activity (BT-549 [3]): 35.92% | Activity (BT-549 [4]): 23.66% | Activity (BT-549 [5]): Dose-dependent effect | Activity (BT-549 [6]): 41.6% | Activity (BT-549 [9]): 26.29% | Activity (BT-549 [12]): 31.07% | IC50 (BT-549 [13]): 3.17 µM | Activity (BT-549 [15]): 33.01% | Activity (BT-549 [17]): 32.1% | IC50 (T47D): 0.04 µM | IC50 (MCF7): 10.9 µM | IC50 (MDA-MB-468): 7.92 µM | Activity (BT-549 [23]): 56.58%
